Test results as given in ChEMBL document CHEMBL1136016, “Synthesis, biological activity, and molecular modeling investigation of new pyrazolo[4,3-e]-1,2,4-triazolo[1,5-c]pyrimidine derivatives as human A(3) adenosine receptor antagonists” (J Med Chem, 2002).

Legend:
Adenosine receptor A3 [1] = target: T1, Adenosine receptor A3 (Homo sapiens, UniProt P0DMS8); experiment: Displacement of […] from human Adenosine A3 receptor expressed in CHO cells; assay type: cell-based
T1 sequence (P0DMS8 whole entry): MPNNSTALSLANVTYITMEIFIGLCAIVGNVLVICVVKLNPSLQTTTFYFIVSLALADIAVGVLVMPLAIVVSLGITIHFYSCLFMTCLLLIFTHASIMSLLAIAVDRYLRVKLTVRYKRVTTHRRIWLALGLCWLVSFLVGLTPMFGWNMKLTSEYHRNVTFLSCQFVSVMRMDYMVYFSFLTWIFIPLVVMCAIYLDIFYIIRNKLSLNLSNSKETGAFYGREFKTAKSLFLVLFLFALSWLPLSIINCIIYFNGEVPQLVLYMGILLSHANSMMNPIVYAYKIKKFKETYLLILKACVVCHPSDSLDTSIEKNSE
How it was run: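 Membranes of CHO cells stably expressing human A3 receptor (50 µg protein/assay), incubated in duplicate with 1 nM [3H]MRE3008-F20 in 50 mM Tris HCl, 10 mM MgCl2 (pH 7.4) and six to eight ligand concentrations, 120 min at 4 °C. Nonspecific binding was set with 1 µM MRE3008-F20. Separation was by GF/B filtration and scintillation counting; n = 3-6.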

[2] = target: Adenosine receptors; A1 & A3 (Homo sapiens) (UniProt P30542+P0DMS8); experiment: Selectivity ratio (hA1/hA3); assay type: protein assay
Adenosine receptor A1 [3] = target: T2, Adenosine receptor A1 (Homo sapiens, UniProt P30542); experiment: Displacement of [3H]DPCPX from human Adenosine A1 receptor expressed in CHO cells; assay type: cell-based
T2 sequence (P30542 whole entry): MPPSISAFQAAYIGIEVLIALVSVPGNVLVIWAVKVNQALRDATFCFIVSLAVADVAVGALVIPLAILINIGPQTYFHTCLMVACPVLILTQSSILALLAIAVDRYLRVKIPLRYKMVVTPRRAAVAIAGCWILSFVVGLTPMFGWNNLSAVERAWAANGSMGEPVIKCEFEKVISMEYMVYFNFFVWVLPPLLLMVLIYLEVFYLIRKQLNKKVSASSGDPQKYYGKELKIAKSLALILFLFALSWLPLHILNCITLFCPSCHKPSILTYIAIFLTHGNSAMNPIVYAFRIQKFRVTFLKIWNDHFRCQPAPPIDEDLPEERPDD
How it was run: (§1)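 Human recombinant A1 receptor in CHO cell membranes, resuspended in 50 mM Tris HCl pH 7.4. Displacement run 120 min at 25 °C with 1 nM [3H]DPCPX, 50 µg protein per assay, and at least six to eight test concentrations. Nonspecific binding defined with CHA. Bound and free separated on glass-fiber filters; filter radioactivity counted. n = 3-6.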

[4] = target: Adenosine receptors; A2b & A3 (Homo sapiens) (UniProt P29275+P0DMS8); experiment: Selectivity ratio (h2B/hA3); assay type: protein assay
Adenosine receptor A2b [5] = target: T3, Adenosine receptor A2b (Homo sapiens, UniProt P29275); experiment: Displacement of [3H]DPCPX binding at human Adenosine A2B receptor expressed in HEK293 cells; assay type: cell-based
T3 sequence (P29275 whole entry): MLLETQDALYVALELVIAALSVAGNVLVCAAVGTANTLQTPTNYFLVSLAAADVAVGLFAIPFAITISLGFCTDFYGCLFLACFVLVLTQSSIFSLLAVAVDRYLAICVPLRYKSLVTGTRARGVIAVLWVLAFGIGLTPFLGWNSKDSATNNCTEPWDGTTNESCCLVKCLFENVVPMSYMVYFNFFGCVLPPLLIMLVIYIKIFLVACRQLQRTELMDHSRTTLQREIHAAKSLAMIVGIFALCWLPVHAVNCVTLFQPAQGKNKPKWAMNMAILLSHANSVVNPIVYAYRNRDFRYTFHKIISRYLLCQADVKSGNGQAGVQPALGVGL
How it was run: (§2)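 Membranes from HEK-293 cells with human recombinant A2B receptor. Incubation 60 min at 25 °C in 50 mM Tris HCl, 10 mM MgCl2, 1 mM EDTA, 0.1 mM benzamidine, pH 7.4, with 2 IU/mL adenosine deaminase and 40 nM [3H]DPCPX. At least six to eight test concentrations. Nonspecific binding defined with NECA. n = 3-6.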

Adenosine receptor A2a [6] = target: T4, Adenosine receptor A2a (Homo sapiens, UniProt P29274); experiment: Displacement of [3H]SCH-58261 from human Adenosine A2A receptor expressed in CHO cells; assay type: cell-based
How it was run: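 Membranes from CHO cells expressing the human receptor (50 µg protein) with [3H]SCH58261 and six to eight competitor concentrations. Incubated 60 min at 25 °C. Nonspecific binding was set with NECA.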

Adenosine receptor A2a [7] = target: T4, Adenosine receptor A2a; experiment: Displacement of [3H]SCH-58261 from human Adenosine A2A receptor expressed in HEK293 cells; range 114-179; assay type: cell-based
Adenosine receptor A3 [8] = target: T1, Adenosine receptor A3; experiment: Inhibition of IB-MECA agonist-mediated cAMP production in CHO cell membranes expressing human Adenosine A3 receptor; range 15-44; assay type: functional, cell-based
How it was run: (§3)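 Human A3-CHO membranes (in 50 mM Tris HCl, 10 mM MgCl2, 1 mM EDTA, pH 7.4) were preincubated for 10 min at 37 °C with 5 µM GTP, 0.5 mM Ro 20-1724 and 2.0 IU/mL adenosine deaminase. IB-MECA (100 nM) or antagonist was then added with 1 mM ATP and forskolin for 10 min. The reaction was stopped by 2 min boiling. cAMP was measured by [3H]cAMP competitive protein binding using beef adrenal binding protein, 150 min at 4 °C.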

Adenosine receptor A2b [9] = target: T3, Adenosine receptor A2b; experiment: Displacement of [3H]-DPCPX from human Adenosine A2B receptor expressed in HEK293 cells; range 91-148; assay type: cell-based
How it was run: (§4)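 Competition binding on membranes of HEK-293 cells carrying recombinant human A2B receptor. Incubation 60 min at 25 °C in 50 mM Tris HCl pH 7.4 with 10 mM MgCl2, 1 mM EDTA, 0.1 mM benzamidine and 2 IU/mL adenosine deaminase. Radioligand 40 nM [3H]DPCPX, at least six to eight test concentrations. NECA defined nonspecific binding. Bound ligand separated on glass-fibre filters and counted; n = 3-6.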

Adenosine receptor A3 [10] = target: T1, Adenosine receptor A3; experiment: Displacement of [3H]MRE3008-F20 from human Adenosine A3 receptor expressed in HEK cells; range 3.05-3.78; assay type: cell-based, HEK293
Adenosine receptor A1 [11] = target: T2, Adenosine receptor A1; experiment: Displacement of [3H]DPCPX from human Adenosine A1 receptor expressed in CHO cells; range 324-475; assay type: cell-based
Adenosine receptor A2a [12] = target: T4, Adenosine receptor A2a; experiment: Displacement of [3H]SCH-58261 from human Adenosine A2A receptor expressed in HEK293 cells; range 36-70; assay type: cell-based
Adenosine receptor A2b [13] = target: T3, Adenosine receptor A2b; experiment: Displacement of [3H]-DPCPX from human Adenosine A2B receptor expressed in HEK293 cells; range 107-172; assay type: cell-based
How it was run: (§5)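 HEK-293 membranes expressing the human receptor were incubated 60 min at 25 °C. Six to eight test concentrations were used. Nonspecific binding was set with NECA. n = 3-6.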

Adenosine receptor A1 [14] = target: T2, Adenosine receptor A1; experiment: Displacement of [3H]DPCPX from human Adenosine A1 receptor expressed in CHO cells; range 253-401; assay type: cell-based; how it was run: as §1
Adenosine receptor A3 [15] = target: T1, Adenosine receptor A3; experiment: biochemical
Adenosine receptor A3 [16] = target: T1, Adenosine receptor A3; experiment: Inhibition of IB-MECA agonist-mediated cAMP production in membranes of CHO cells expressing human Adenosine A3 receptor; assay type: functional, cell-based; how it was run: as §3
Adenosine receptor A2b [17] = target: T3, Adenosine receptor A2b; experiment: Displacement of [3H]DPCPX from human Adenosine A2B receptor expressed in HEK293 cells; range 25-40; assay type: cell-based; how it was run: as §5
Adenosine receptor A1 [18] = target: T2, Adenosine receptor A1; experiment: Displacement of [3H]DPCPX from human Adenosine A1 receptor expressed in CHO cells; range 552-676; assay type: cell-based
How it was run: (§6)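 Competition binding on membranes of CHO cells stably expressing human A1 receptor, resuspended in 50 mM Tris HCl pH 7.4. Incubation 120 min at 25 °C with 1 nM [3H]DPCPX, 50 µg protein per assay and at least six to eight test concentrations. CHA defined nonspecific binding. Bound ligand separated on glass-fibre filters and counted; n = 3-6.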

Adenosine receptor A2a [19] = target: T4, Adenosine receptor A2a; experiment: Displacement of [3H]SCH-58261 from human Adenosine A2A receptor expressed in HEK293 cells; range 362-445; assay type: cell-based
Adenosine receptor A3 [20] = target: T1, Adenosine receptor A3; experiment: Displacement of [3H]MRE3008-F20 from human Adenosine A3 receptor expressed in HEK cells; range 2.0-3.1; assay type: cell-based, HEK293
Adenosine receptor A2b [21] = target: T3, Adenosine receptor A2b; experiment: Displacement of [3H]DPCPX from human Adenosine A2B receptor expressed in HEK293 cells; range 152-216; assay type: cell-based; how it was run: as §4
Adenosine receptor A2a [22] = target: T4, Adenosine receptor A2a; experiment: Displacement of [3H]SCH-58261 from human Adenosine A2A receptor expressed in HEK293 cells; range 83-120; assay type: cell-based
Adenosine receptor A1 [23] = target: T2, Adenosine receptor A1; experiment: Displacement of [3H]DPCPX from human Adenosine A1 receptor expressed in CHO cells; range 512-698; assay type: cell-based; how it was run: as §6
Adenosine receptor A3 [24] = target: T1, Adenosine receptor A3; experiment: Inhibition of IB-MECA agonist-mediated cAMP production in CHO cell membranes expressing human Adenosine A3 receptor; range 2.7-6.6; assay type: functional, cell-based; how it was run: as §3
Adenosine receptor A3 [25] = target: T1, Adenosine receptor A3; experiment: Displacement of [3H]MRE3008-F20 from human Adenosine A3 receptor expressed in HEK cells; range 0.39-0.54; assay type: cell-based, HEK293
Adenosine receptor A2a [26] = target: T4, Adenosine receptor A2a; experiment: Displacement of [3H]SCH-58261 from human Adenosine A2A receptor expressed in HEK293 cells; range 34-50; assay type: cell-based
Adenosine receptor A2b [27] = target: T3, Adenosine receptor A2b; experiment: Displacement of [3H]DPCPX from human Adenosine A2B receptor expressed in HEK293 cells; range 140-186; assay type: cell-based; how it was run: as §2
Adenosine receptor A3 [28] = target: T1, Adenosine receptor A3; experiment: biochemical; remark: listed apart in the source
Adenosine receptor A1 [29] = target: T2, Adenosine receptor A1; experiment: Displacement of [3H]DPCPX from human Adenosine A1 receptor expressed in CHO cells; range 294-480; assay type: cell-based

T4 sequence (P29274 whole entry): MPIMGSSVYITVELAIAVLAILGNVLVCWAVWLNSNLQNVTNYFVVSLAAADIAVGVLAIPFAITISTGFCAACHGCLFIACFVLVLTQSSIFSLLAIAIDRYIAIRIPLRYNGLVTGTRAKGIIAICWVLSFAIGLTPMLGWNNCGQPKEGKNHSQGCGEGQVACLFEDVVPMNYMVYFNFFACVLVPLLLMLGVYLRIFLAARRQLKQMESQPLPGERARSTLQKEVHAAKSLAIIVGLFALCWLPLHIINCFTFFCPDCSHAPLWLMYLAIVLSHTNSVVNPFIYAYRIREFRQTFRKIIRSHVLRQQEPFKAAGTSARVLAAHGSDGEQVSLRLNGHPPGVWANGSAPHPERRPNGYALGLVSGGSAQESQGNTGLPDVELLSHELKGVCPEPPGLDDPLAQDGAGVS

Q: For `CCn1cc2c(nc(NC(=O)Nc3ccc([N+](=O)[O-])cc3)n3nc(-c4ccco4)nc23)n1`, which Ki (Adenosine receptor A3 [1]) is on record?
A: 0.65 nM

Q: And the Ratio [2]?
A: 1740

Q: What about the Ki (Adenosine receptor A1 [3]) of the same compound?
A: 1130 nM

Q: What about the Ratio [4] of the same compound?
A: 348

Q: What about the Ki (Adenosine receptor A2b [5]) of the same compound?
A: 226 nM

Q: And the Ki (Adenosine receptor A2a [6])?
A: 614 nM

Q: Which Ki (Adenosine receptor A2a [7]) does the source give for `Cn1cc2c(nc(NC(=O)Nc3ccc(Cl)c(Cl)c3)n3nc(-c4ccco4)nc23)n1` here?
A: 143 nM

Q: And the Ratio [2]?
A: 115

Q: And the IC50 (Adenosine receptor A3 [8])?
A: 26 nM

Q: And the Ki (Adenosine receptor A2b [9])?
A: 116 nM

Q: And the Ratio [4]?
A: 34

Q: And the Ki (Adenosine receptor A3 [10])?
A: 3.4 nM

Q: What about the Ki (Adenosine receptor A1 [11]) of the same compound?
A: 392 nM

Q: What does the source list for `CCCCn1cc2c(nc(NC(=O)Nc3ccc(F)cc3)n3nc(-c4ccco4)nc23)n1`?
A: Ki (Adenosine receptor A2a [12]): 50 nM; Ki (Adenosine receptor A2b [13]): 136 nM; Ratio [2]: 398; Ki (Adenosine receptor A1 [14]): 318 nM; Ratio [4]: 170; Ki (Adenosine receptor A3 [15]): 0.8 nM

Q: Which results are given for `Cn1cc2c(nc(NC(=O)Nc3ccc([N+](=O)[O-])cc3)n3nc(-c4ccco4)nc23)n1`?
A: IC50 (Adenosine receptor A3 [16]): 5.5 nM; Ki (Adenosine receptor A3 [1]): 0.43 nM; Ratio [2]: 2590; Ki (Adenosine receptor A1 [3]): 1110 nM; Ratio [4]: 419; Ki (Adenosine receptor A2b [5]): 180 nM; Ki (Adenosine receptor A2a [6]): 695 nM

Q: Which results are given for `CCCn1cc2c(nc(NC(=O)Nc3ccc(Cl)c(Cl)c3)n3nc(-c4ccco4)nc23)n1`?
A: Ratio [2]: 244; Ki (Adenosine receptor A2b [17]): 31 nM; Ki (Adenosine receptor A1 [18]): 611 nM; Ratio [4]: 12; Ki (Adenosine receptor A2a [19]): 401 nM; Ki (Adenosine receptor A3 [20]): 2.5 nM

Q: `Cn1cc2c(nc(NC(=O)Nc3ccc(Br)cc3)n3nc(-c4ccco4)nc23)n1` was tested. Which Ratio [2] did it give?
A: 1300

Q: And the Ki (Adenosine receptor A2b [21])?
A: 181 nM

Q: And the Ratio [4]?
A: 393

Q: And the Ki (Adenosine receptor A2a [22])?
A: 100 nM

Q: And the Ki (Adenosine receptor A1 [23])?
A: 600 nM

Q: What about the IC50 (Adenosine receptor A3 [24]) of the same compound?
A: 4.2 nM

Q: And the Ki (Adenosine receptor A3 [25])?
A: 0.46 nM

Q: Which results are given for `CCCn1cc2c(nc(NC(=O)Nc3ccc(F)cc3)n3nc(-c4ccco4)nc23)n1`?
A: Ki (Adenosine receptor A2a [26]): 42 nM; Ki (Adenosine receptor A2b [27]): 161 nM; Ki (Adenosine receptor A3 [28]): 0.29 nM; Ratio [2]: 1300; Ki (Adenosine receptor A1 [29]): 376 nM; Ratio [4]: 555
